# Measurements as given in ChEMBL document CHEMBL1145087 (J Med Chem, 2003).
# Columns and labels:
# Estrogen receptor = Estrogen receptor (Homo sapiens, UniProt Q92731+P03372); experiment: Antagonistic efficacy against human estrogen receptor; format: functional
# Procedure, shortened: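 Cotransfection LUC reporter assay for hER. Antagonist efficacy is the % maximal inhibition of a standard agonist (estradiol is the reference agonist for hER) applied at its EC50.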
# [1] = biological target: T1, Mineralocorticoid receptor (Homo sapiens) (UniProt P08235); experiment: Agonistic efficacy against human Mineralocorticoid receptor; format: functional
# T1 sequence (whole entry): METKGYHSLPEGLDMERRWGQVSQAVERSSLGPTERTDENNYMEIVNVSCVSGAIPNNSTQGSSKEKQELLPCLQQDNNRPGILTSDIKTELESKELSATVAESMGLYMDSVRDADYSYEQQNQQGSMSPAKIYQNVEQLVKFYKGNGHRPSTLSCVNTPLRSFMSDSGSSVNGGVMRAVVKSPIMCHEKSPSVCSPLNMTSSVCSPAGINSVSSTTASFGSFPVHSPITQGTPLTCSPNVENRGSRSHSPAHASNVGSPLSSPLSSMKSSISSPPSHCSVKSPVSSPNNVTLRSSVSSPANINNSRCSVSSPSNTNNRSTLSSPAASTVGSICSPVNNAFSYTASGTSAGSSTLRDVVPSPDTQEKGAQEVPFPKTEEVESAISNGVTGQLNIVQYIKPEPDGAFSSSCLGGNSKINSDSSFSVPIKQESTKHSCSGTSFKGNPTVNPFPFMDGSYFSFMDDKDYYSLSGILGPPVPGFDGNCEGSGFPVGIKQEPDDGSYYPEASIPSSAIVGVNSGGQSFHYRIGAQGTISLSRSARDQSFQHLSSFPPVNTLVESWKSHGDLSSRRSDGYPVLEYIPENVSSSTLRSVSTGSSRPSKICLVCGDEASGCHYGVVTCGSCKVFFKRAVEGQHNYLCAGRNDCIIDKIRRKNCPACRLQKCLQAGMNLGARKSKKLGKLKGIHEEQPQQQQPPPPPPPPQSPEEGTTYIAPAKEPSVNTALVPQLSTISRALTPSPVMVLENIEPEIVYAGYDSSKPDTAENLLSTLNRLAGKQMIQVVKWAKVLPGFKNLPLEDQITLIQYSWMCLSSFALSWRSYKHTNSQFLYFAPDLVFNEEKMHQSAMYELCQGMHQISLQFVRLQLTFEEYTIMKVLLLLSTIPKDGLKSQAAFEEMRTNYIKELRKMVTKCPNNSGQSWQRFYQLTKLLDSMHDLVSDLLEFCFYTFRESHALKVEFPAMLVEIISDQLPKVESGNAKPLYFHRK
# Procedure, shortened: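 Cell-based cotransfection assay for hMR in 96-well format. Agonist activity is read as normalized LUC expression. Efficacy is expressed relative to the maximal LUC response to aldosterone.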
# Progesterone receptor = biological target: T2, Progesterone receptor (Homo sapiens, UniProt P06401); experiment: Agonistic activity against human progesterone receptor in CV-1 cells; format: functional, cell-based
# T2 sequence (P06401 whole entry): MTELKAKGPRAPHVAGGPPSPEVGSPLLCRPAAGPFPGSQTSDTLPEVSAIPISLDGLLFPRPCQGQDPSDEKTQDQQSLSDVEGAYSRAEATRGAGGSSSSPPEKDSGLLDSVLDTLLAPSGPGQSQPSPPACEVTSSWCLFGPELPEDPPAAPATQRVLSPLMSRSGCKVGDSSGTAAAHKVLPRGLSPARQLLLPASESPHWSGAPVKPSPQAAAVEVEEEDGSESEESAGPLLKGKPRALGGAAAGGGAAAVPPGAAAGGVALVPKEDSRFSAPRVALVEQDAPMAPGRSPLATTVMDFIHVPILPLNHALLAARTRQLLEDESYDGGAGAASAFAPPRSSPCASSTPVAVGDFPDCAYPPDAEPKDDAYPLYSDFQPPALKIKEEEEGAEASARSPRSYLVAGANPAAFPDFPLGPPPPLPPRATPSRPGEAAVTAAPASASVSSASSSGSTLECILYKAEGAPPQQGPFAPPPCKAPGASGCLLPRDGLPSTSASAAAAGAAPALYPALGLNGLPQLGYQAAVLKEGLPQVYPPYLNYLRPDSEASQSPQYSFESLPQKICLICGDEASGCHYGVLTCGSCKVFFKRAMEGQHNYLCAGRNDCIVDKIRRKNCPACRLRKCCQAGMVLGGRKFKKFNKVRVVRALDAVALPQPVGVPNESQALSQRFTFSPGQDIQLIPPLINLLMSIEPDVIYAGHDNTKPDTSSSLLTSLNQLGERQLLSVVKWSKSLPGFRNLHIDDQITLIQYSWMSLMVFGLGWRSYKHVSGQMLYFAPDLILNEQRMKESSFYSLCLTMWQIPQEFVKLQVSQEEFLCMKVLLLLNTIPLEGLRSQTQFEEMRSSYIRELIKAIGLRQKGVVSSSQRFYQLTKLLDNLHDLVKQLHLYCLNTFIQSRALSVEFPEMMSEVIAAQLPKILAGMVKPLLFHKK
# [2] = biological target: T3, Progesterone receptor (Homo sapiens) (UniProt P06401); experiment: Percent agonistic effect towards human progesterone receptor in T47D breast cancer cells; format: functional, cell-based
# T3 sequence (whole entry): T2 sequence (P06401 whole entry)
# Homo sapiens = organism: Homo sapiens; experiment: Relative potency for human androgen and progesterone receptors
# Androgen receptor = biological target: T4, Androgen receptor (Homo sapiens, UniProt P10275); experiment: biochemical
# T4 sequence (P10275 whole entry): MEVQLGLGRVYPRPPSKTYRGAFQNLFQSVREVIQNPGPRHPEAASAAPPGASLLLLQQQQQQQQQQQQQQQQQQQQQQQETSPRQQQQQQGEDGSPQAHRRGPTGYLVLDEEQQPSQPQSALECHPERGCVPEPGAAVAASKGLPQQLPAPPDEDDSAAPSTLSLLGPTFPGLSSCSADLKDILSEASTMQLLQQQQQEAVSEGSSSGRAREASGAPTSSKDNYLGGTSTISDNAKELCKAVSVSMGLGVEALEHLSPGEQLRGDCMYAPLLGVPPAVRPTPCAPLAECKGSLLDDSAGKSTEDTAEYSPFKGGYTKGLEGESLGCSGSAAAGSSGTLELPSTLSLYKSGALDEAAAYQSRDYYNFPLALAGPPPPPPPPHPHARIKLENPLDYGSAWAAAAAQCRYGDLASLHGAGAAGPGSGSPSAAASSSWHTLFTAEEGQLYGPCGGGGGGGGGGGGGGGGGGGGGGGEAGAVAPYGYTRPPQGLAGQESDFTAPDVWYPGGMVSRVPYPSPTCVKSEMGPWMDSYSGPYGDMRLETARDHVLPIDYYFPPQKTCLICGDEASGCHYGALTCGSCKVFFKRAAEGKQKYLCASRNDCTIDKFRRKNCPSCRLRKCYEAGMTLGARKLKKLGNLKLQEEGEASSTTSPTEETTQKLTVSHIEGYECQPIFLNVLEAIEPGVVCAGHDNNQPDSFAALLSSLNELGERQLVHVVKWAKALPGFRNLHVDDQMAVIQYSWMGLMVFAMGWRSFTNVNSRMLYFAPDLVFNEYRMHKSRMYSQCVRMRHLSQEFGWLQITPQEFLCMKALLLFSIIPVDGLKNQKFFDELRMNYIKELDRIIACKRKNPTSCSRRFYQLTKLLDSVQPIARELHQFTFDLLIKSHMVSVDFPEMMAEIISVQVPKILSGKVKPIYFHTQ
SMILES,Efficacy (Estrogen receptor),Efficacy [1],EC50 (Progesterone receptor),Efficacy [2],Ratio (Homo sapiens),Ki (Androgen receptor)
CC1=CC(C)(C)Nc2ccc3c(c21)/C(=C/c1ccccc1C)Oc1c(F)cccc1-3,41%,70%,1.4 nM,43%,> 1000,960 nM
CC1=CC(C)(C)Nc2ccc3c(c21)/C(=C/c1ccsc1)Oc1ccc(F)cc1-3,36%,63%,0.71 nM,48%,303,669 nM
CCc1ccccc1/C=C1\Oc2ccc(F)cc2-c2ccc3c(c21)C(C)=CC(C)(C)N3,,50%,2 nM,51%,> 1000,1590 nM
CC1=CC(C)(C)Nc2ccc3c(c21)/C(=C/c1ccncc1C)Oc1ccc(F)cc1-3,44%,71%,,46%,> 1000,> 1000 nM
CC1=CC(C)(C)Nc2ccc3c(c21)/C(=C/c1ccccc1)Oc1c(F)cccc1-3,,> 20%,2.1 nM,45%,429,1460 nM
